# Measured values from ChEMBL document CHEMBL3593159, “Identification of 5-nitrofuran-2-amide derivatives that induce apoptosis in triple negative breast cancer cells by activating C/EBP-homologous protein expression” (Bioorg Med Chem, 2015).
# pIC50: −log10 of the molar value. Active and inactive are the calls of the source. No cut-off for these calls is given here.
# Key:
# [1] = test system: HCC1806; assay: Cytotoxicity against human HCC1806 cells assessed as reduction in cell viability incubated for 3 days by cell-titer-Glo reagent based assay; type: functional; details: for pIC50: HCC1806, 72 h
# Method in brief: (§1)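 Viability by CellTiter-Glo (ATP read-out). Cells plated at 3 × 10³/well in 384-well format overnight, then exposed to compound over a range (0.125–20 µM for initial series) for 3 d in RPMI 1640 with 10% FBS at 37°C, 5% CO₂. IC₅₀ fitted from dose–response curve.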
# [2] = test system: HCC1143; assay: Cytotoxicity against human HCC1143 cells assessed as reduction in cell viability incubated for 3 days by cell-titer-Glo reagent based assay; type: functional; details: for pIC50: HCC1143, 72 h; method in brief: as §1
# [3] = test system: HCC38; assay: Cytotoxicity against human HCC38 cells assessed as reduction in cell viability incubated for 3 days by cell-titer-Glo reagent based assay; type: functional; details: for pIC50: HCC38, 72 h; method in brief: as §1
# [4] = test system: HEK-293T; assay: Increase in CHOP expression in HEK293T cells stably transfected with luciferase gene at 10 uM incubated for 24 hrs by luciferase reporter gene assay; type: functional, Homo sapiens
# Method in brief: (§2)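 HEK293T cells stably carrying CHOP-, ERSE- or UPRE-luciferase reporters plated 7 × 10³/well in 384-well plates, after 16 h given compound (10 µM), tunicamycin 1 µg/mL or DMSO for 24 h; luciferase by Bright-Glo. Means of 4 replicate wells, representative of 3 experiments.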
# [5] = test system: HEK293; assay: Increase in CHOP mRNA expression in HEK293 cells at 10 uM incubated for 24 hrs by qRT-PCR method; type: functional, Homo sapiens
# Method in brief: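 HEK293 cells given 10 µM compound or DMSO for 24 h; CHOP mRNA by qRT-PCR. Means of 3 replicate wells, 3 independent experiments, Student's t-test vs control.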
# [6] = test system: HEK-293T; assay: Increase in ERSE-mediated luciferase expression in HEK293T cells stably transfected with ERSE-luciferase gene at 10 uM incubated for 24 hrs by luciferase reporter gene assay; type: functional, cell-based; details: Homo sapiens; method in brief: as §2
# [7] = test system: HCC1806; assay: Increase in CHOP protein expression in human HCC1806 cells at 10 uM incubated for 2 and 24 hrs by Western blotting method; type: functional, cell-based; details: in the assay text read “4 and 24 hrs” for “2 and 24 hrs”
# Method in brief: (§3)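 HCC-1806 cells (8 × 10⁵ per 60-mm dish) treated with 10 µM for the indicated times, lysed in buffer with EDTA and phosphatase inhibitors; 20 µg protein on 7% SDS-PAGE, PVDF transfer, primary then HRP secondary antibodies (1:3000). α-Tubulin loading control; representative of 3 experiments.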
# [8] = test system: HCC1806; assay: Increase in CHOP mRNA expression in human HCC1806 cells incubated for 8 hrs by qRT-PCR method; type: functional, cell-based
# Method in brief: (§4)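 HCC-1806 cells (4 × 10⁵/well, 6-well) treated at a series of concentrations for 8 h; total RNA by TRIzol, 2 µg reverse transcribed, CHOP mRNA by qRT-PCR. Means of 4 replicate wells, 3 experiments, t-test vs DMSO.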
# [9] = test system: HCC1806; assay: Increase in CHOP mRNA expression in human HCC1806 cells at 10 uM by qRT-PCR method; type: functional, cell-based; details: TDE = time-dependent effect
# Method in brief: (§5)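 HCC-1806 cells (4 × 10⁵/well) exposed to 10 µM over a time course; CHOP mRNA by qRT-PCR after TRIzol extraction and reverse transcription of 2 µg RNA. Means of 4 replicate wells, 3 experiments, t-test vs 0 h.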
# [10] = test system: HCC1806; assay: Induction of apoptosis in human HCC1806 cells assessed as increase in caspase-3 cleavage at 10 uM incubated for 8 and 24 hrs by Western blotting method; type: functional, cell-based; method in brief: as §3
# [11] = test system: MCF7; assay: Cytotoxicity against human MCF7 cells assessed as reduction in cell viability incubated for 3 days by cell-titer-Glo reagent based assay; type: functional
# Method in brief: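 HCC-1806 and MCF7 cells exposed to compound for 3 d, viability read by CellTiter-Glo kit; means of 4 replicate wells, representative of 3 independent experiments.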
# [12] = test system: HCC1806; assay: Increase in Bim mRNA expression in human HCC1806 cells at 10 uM by RT-PCR method; type: functional, cell-based; details: TDE = time-dependent effect
# Method in brief: (§6)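 HCC-1806 cells treated with 10 µM over a time course; ATF4, GADD34 or Bim mRNA by qRT-PCR. Means of 4 replicate wells, representative of 3 experiments, Student's t-test vs DMSO-treated cells.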
# [13] = test system: HCC1806; assay: Induction of apoptosis in human HCC1806 cells assessed as reduction in cell number at 10 uM incubated for 24 hrs by live-cell phase-contrast microscopy; type: functional, cell-based
# Method in brief: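 Near-confluent HCC-1806 cultures treated with 10 µM compound or DMSO for 24 h, then imaged by live-cell phase-contrast microscopy at 10× magnification.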
# [14] = test system: HCC1806; assay: Reduction in eIF2alpha phosphorylation in human HCC1806 cells at 10 uM incubated for 1 to 24 hrs by Western blotting method; type: functional, cell-based; method in brief: as §3
# [15] = test system: HCC1806; assay: Increase in CHOP mRNA expression in human HCC1806 cells at 5 uM in presence of control siRNA incubated for 48 hrs by qRT-PCR method; type: functional, cell-based
# Method in brief: (§7)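 HCC-1806 cells transfected with CHOP or scrambled siRNA; 6 h later treated with 5 µM compound or DMSO for 48 h. CHOP mRNA by RT-PCR with GAPDH as internal control; 3 independent experiments.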
# [16] = test system: HCC1806; assay: Increase in ATF4 protein in human HCC1806 cells at 10 uM incubated for 2 to 8 hrs by Western blotting method; type: functional, cell-based; method in brief: as §3
# [17] = test system: HCC1806; assay: Cytotoxicity against human HCC1806 cells assessed as reduction in cell viability at 5 uM incubated for 48 hrs in presence of control siRNA by cell-titer-Glo reagent based assay; type: functional
# Method in brief: (§8)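 HCC-1806 cells in serum-free RPMI transfected with 20 nM CHOP or scrambled siRNA by lipofection; after 6 h medium replaced with 10% FBS RPMI and compound (5 µM) or DMSO added for 48 h in 96-well format. Viability by CellTiter-Glo; 3 independent experiments, Student's t-test vs DMSO.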
# [18] = test system: HCC1806; assay: Increase in GADD34 mRNA expression in human HCC1806 cells at 10 uM incubated for 2 to 24 hrs by qRT-PCR method; type: functional, cell-based; details: TDE = time-dependent effect; method in brief: as §6
# [19] = test system: HCC1806; assay: Reduction in Bcl-2 protein expression in human HCC1806 cells at 10 uM incubated for 2 to 24 hrs by Western blotting method; type: functional, cell-based; method in brief: as §3
# [20] = test system: HCC1806; assay: Increase in XBP1 mRNA splicing in human HCC1806 cells at 10 uM incubated for 24 hrs by RT-PCR method (reference value: 11%); type: functional
# Method in brief: (§9)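 HCC-1806 cells given 10 µM compound or tunicamycin 1 µg/mL over a time course; XBP1 RT-PCR products resolved on agarose gel, GAPDH internal control. Spliced fraction by densitometry as XBP1s/(XBP1s+XBP1u) × 100%; 3 experiments.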
# [21] = test system: HCC1806; assay: Increase in CHOP mRNA expression in human HCC1806 cells incubated for 8 hrs by qRT-PCR method relative to control; type: functional; method in brief: as §4
# [22] = test system: HCC1806; assay: Cytotoxicity against human HCC1806 cells assessed as reduction in cell viability at 5 uM incubated for 48 hrs in presence of CHOP siRNA by cell-titer-Glo reagent based assay; type: functional; method in brief: as §8
# [23] = test system: HCC1806; assay: Increase in CHOP mRNA expression in human HCC1806 cells at 10 uM by qRT-PCR method relative to control; type: functional; method in brief: as §5
# [24] = test system: HCC1806; assay: Increase in XBP1 mRNA splicing in human HCC1806 cells at 10 uM incubated for 4 hrs by RT-PCR method (reference value: 11%); type: functional; method in brief: as §9
# [25] = test system: HCC1806; assay: Increase in eIF2alpha phosphorylation in human HCC1806 cells at 10 uM incubated for 1 to 24 hrs by Western blotting method; type: functional, cell-based; method in brief: as §3
# [26] = test system: HCC1806; assay: Increase in CHOP mRNA expression in human HCC1806 cells at 5 uM in presence of CHOP siRNA incubated for 48 hrs by qRT-PCR method; type: functional, cell-based; method in brief: as §7
# [27] = test system: HCC1806; assay: Increase in XBP1 mRNA splicing in human HCC1806 cells at 10 uM incubated for 2 hrs by RT-PCR method (reference value: 11%); type: functional; method in brief: as §9
# [28] = test system: HCC1806; assay: Increase in XBP1 mRNA splicing in human HCC1806 cells at 10 uM incubated for 8 hrs by RT-PCR method (reference value: 11%); type: functional; method in brief: as §9
# [29] = test system: HEK-293T; assay: Increase in UPRE-mediated luciferase expression in HEK293T cells stably transfected with UPRE-luciferase gene at 10 uM incubated for 24 hrs by luciferase reporter gene assay relative to control; type: functional, Homo sapiens; method in brief: as §2
# [30] = test system: HCC1806; assay: Reduction in ATF4 protein in human HCC1806 cells at 10 uM incubated for 2 to 8 hrs by Western blotting method; type: functional, cell-based; method in brief: as §3
# [31] = test system: HCC1806; assay: Increase in cleaved caspase-4 protein expression in human HCC1806 cells at 10 uM incubated for 8 to 24 hrs by Western blotting method; type: functional, cell-based; method in brief: as §3
# [32] = test system: HCC1806; assay: Increase in ATF4 mRNA expression in human HCC1806 cells at 10 uM incubated for 2 to 8 hrs by qRT-PCR method; type: functional, cell-based; method in brief: as §6
structure (smiles),measurement,setting,value
CC(C)Cc1ccccc1NC(=O)c1ccc([N+](=O)[O-])o1,pIC50,[1],< 4.40
O=C(Nc1cc(C(F)(F)F)ccc1Cl)c1ccc([N+](=O)[O-])o1,pIC50,[1],5.29
O=C(Nc1cc(Cl)ccc1Cl)c1ccc([N+](=O)[O-])o1,pIC50,[1],5.07
O=C(Nc1cccc(OC(F)(F)F)c1)c1ccc([N+](=O)[O-])o1,pIC50,[1],4.71
Cc1cccc(NC(=O)c2ccc([N+](=O)[O-])o2)c1C,pIC50,[1],5.01
Cc1cc(NC(=O)c2ccc([N+](=O)[O-])o2)c(C)cc1I,pIC50,[1],5.52
O=C(Nc1ccc(N2CCN(Cc3ccccc3F)CC2)cc1)c1ccc([N+](=O)[O-])o1,pIC50,[1],5.52
same,pIC50,[2],5.42
same,pIC50,[3],5.72
O=C(Nc1ccc(I)cc1)c1ccc([N+](=O)[O-])o1,fold change (FC),[4],24
same,fold change (FC),[5],30
same,Activity,[1],Dose-dependent effect
same,pIC50,[1],5.21
same,Activity,[2],Dose-dependent effect
same,pIC50,[2],5.02
same,Activity,[3],Dose-dependent effect
same,pIC50,[3],5.06
CC1CCN(c2ccc(NC(=O)c3ccc([N+](=O)[O-])o3)cc2)CC1,Activity,[6],inactive
same,Activity,[7],Active
same,Activity,[8],Dose-dependent effect
same,Activity,[9],tde
same,Activity,[10],Active
same,Activity,[1],Dose-dependent effect
same,pIC50,[1],5.55
same,Activity,[11],Dose-dependent effect
same,Activity,[12],tde
same,Activity,[13],Active
same,Activity,[14],Active
same,Activity,[15],Active
same,Activity,[16],Active
same,Activity,[17],Active
same,Activity,[18],tde
same,Activity,[19],Active
same,Activity,[20],15.3%
same,fold change (FC),[21],9
same,Activity,[22],inactive
same,fold change (FC),[23],9
same,Activity,[24],16.4%
same,Activity,[25],Active
same,Activity,[26],Active
same,Activity,[27],19.6%
same,Activity,[28],14.2%
same,pIC50,[2],5.68
same,pIC50,[3],5.60
same,fold change (FC),[29],< 2
same,Activity,[30],Active
same,Activity,[31],Active
same,Activity,[32],Active
COc1ccc(Cl)cc1NC(=O)c1ccc([N+](=O)[O-])o1,pIC50,[1],5.15
